# Source: PubChem BioAssay (several laboratories)
# KCNQ1 pot: human KCNQ1 channel potentiation or activation; P51787; CHO-K1 KCNQ1, thallium flux FluxOR fluorescence; stronger effect = higher value; B-score at 10 µM; 310,000 tested, 0.35% active; AID 2648;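 active = fluorescence ratio B-score, a plate-corrected score, at least three library SD, with initial intensity B-score within 5 SD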
#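 Test system: CHO-K1 cells stably expressing KCNQ1 / Medium: assay buffer / Also added: depolarizing K+/Tl+ stimulus, K2SO4 and Tl2SO4 each 12.5 mM in 5x stock / Incubation: 90 min dye loading and 20 min compound exposure, both at room temperature / Signal: thallium influx via FluxOR fluorescence, kinetic imaging / Evaluation: B score of baseline-normalized fluorescence ratio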
# KCNQ1 inh: blocks the human KCNQ1 potassium channel; P51787; CHO-K1 KCNQ1, FluxOR thallium flux fluorescence; stronger effect = higher value; B-score at 10 µM; 310,000 tested, 1.3% active; AID 2642;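 active = compounds whose thallium flux B-score, printed positive for inhibition, exceeds three library SD while starting fluorescence stays within three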;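 also: channel opened by potassium depolarization with thallium stimulus after 20 min compound exposure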
# KCC2 mod: modulators of human KCC2 chloride dependent transport. Q9H2X9. 190,000 tested, 2.2% active. B-score of Tl+ flux slope (higher = more flux/activation; lower = inhibition) at 10 µM. KCC2 cells, thallium flux FluoZin-2 fluorescence;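 active = thallium flux slope and its plate-corrected score both differing from the plate sample mean at a set confidence after two filtering rounds, in either direction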;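 also: slope of fluorescence scaled to starting intensity during 10 to 20 s after thallium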
# KCNK3 inh: human KCNK3 channel inhibition, primary screen. O14649. CHO-KCNK3 thallium flux, FluxOR fluorescence; stronger effect = lower value. B-score at 10 µM. 340,000 tested, 0.84% active;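 active = B-score under library mean minus 4 SD, starting fluorescence ratio at most library mean plus 5 SD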;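 also: more negative B-score means stronger inhibition of thallium flux through KCNK3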
# Target sequence (O14649 whole entry, looked up): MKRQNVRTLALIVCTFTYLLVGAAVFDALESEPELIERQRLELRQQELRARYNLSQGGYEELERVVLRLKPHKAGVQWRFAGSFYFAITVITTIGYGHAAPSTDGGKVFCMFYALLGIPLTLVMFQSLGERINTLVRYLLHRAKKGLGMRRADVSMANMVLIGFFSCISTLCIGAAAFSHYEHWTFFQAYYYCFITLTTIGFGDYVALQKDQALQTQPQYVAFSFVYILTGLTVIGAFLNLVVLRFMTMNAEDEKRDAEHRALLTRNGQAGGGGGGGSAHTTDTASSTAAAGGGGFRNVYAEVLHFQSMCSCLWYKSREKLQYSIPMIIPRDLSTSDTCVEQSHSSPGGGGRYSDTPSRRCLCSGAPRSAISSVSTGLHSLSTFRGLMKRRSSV
# hERG protect: hERG (human) protection from proarrhythmic block | CHO-hERG, FluxOR thallium flux, dofetilide IC70 present | activation (rescue from dofetilide block), less the hit threshold, % at 10 µM | 310,000 tested, 0.51% active | AID 1511;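 active = activation above the mean of controls blocked by dofetilide plus 5 SD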;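 also: thallium influx through hERG after potassium depolarization seen as dye fluorescence rise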
# KCNK9 inh: blocks the human KCNK9 two-pore domain potassium channel. Q9NPC2. HEK293 KCNK9, FluxOR thallium flux fluorescence; stronger effect = lower value. B-score at 10 µM. 310,000 tested, 1.2% active. AID 488922;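 active = ratio B-score over 3 SD below the library mean, with starting fluorescence within 5 SD of its mean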;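 also: negative B-score means less thallium flux so channel inhibition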
# * = called active by the depositor; i = inactive; . = not tested or not shown. Most compounds without a hit are left out; they make up all but 4.1% or so of the library.
SMILES,KCNQ1 pot,KCNQ1 inh,KCC2 mod,KCNK3 inh,hERG protect,KCNK9 inh
CCn1c(/C=C/c2ccccc2)nc2ccccc21,i,i,.,i,-13.2,i
CCOC(=O)c1nc(Nc2ccc(Nc3ccccc3)cc2)c2ccccc2n1,i,i,-1.6,i,-16.4,-7.59*
CCn1c(C)nc2cc(-c3nnc(-c4c(-c5ccccc5)noc4C)o3)ccc21,i,i,.,i,34.3*,i
Cc1cccn2c(=O)c3cc(C(=O)NC4CCCCC4)c(=N)n(Cc4ccccc4)c3nc12,i,7*,.,i,-15.3,i
O=C(NC(=S)Nc1ccc(N2CCOCC2)cc1)c1cccc(Cl)c1,i,i,6.93*,i,-5.7,i
O=C(Cn1cnc2ccccc21)c1ccccc1,i,i,.,i,5.0*,i
C=CCc1c(C)nc(-c2ccccc2)nc1N/N=C/c1ccccc1,i,6*,0.191,i,-11.5,i
O=[N+]([O-])c1ccc(N/N=C/c2sc(N3CCOCC3)nc2-c2ccccc2)c(S(=O)(=O)Nc2ccc(Cl)cc2)c1,i,11*,1.15,i,-17.8,i
O=C(COC(=O)c1ccccc1NCCO)NCC1CCCCC1,.,.,.,i,.,.
C=CCn1c(-c2ccccc2)nc(=S)c2c1CCCC2,i,i,-0.0605,i,-9.3,i
Cc1ccc(Sc2cnn(-c3ccccc3)c(=O)c2Cl)cc1,i,10*,1.18,i,-7.4,i
Cc1ccc(S(=O)(=O)N(CC(=O)O)Cc2ccccc2)cc1,i,i,0.0111,i,-1.8,i
CCC(C(=O)NC(C)(C)C)N(Cc1ccc(F)cc1)C(=O)c1snc(C(N)=O)c1N (stereo not given),i,i,.,i,-1.1,i
O=C(Nc1ccc(Cl)c(S(=O)(=O)N2CCCCC2)c1)c1ccco1,.,.,.,i,.,.
N#Cc1c(NC(=O)CN2CCOCC2)oc(-c2ccccc2)c1-c1ccccc1,i,i,-0.38,i,-11.1,i
CCOC(=O)c1c(C)[nH]c(C(=O)COC(=O)c2ccc([N+](=O)[O-])o2)c1C,.,.,.,i,.,.
COC(=O)c1c(NC(=O)CSc2ccccc2N)sc(C)c1C,i,i,-0.231,i,-4.8,-7.65*
CC1(C)Cc2c(sc3c2c(N)nc(=S)n3Cc2ccccc2)CO1,i,i,0.303,.,-7.7,i
CC(C)c1cc(NCCN2CCOCC2)n2c(nc3ccccc32)c1C#N,.,.,.,-9.22*,.,.
CCN(Cc1ccccc1)C(=O)Cn1c(=O)n(CC(=O)N2CCCCC2)c(=O)c2sccc21,i,i,.,i,-8.9,i
CCNC(=S)N1CCn2cccc2C1c1ccc(F)cc1 (stereo not given),i,i,-0.4,i,-8.4,-7.98*
Cn1cc(C(=O)NS(=O)(=O)Nc2ccc(Br)cc2)c2ccccc21,i,i,.,i,-13.4,i
Cc1cccc(C)c1Nc1nnc(SCc2cc([N+](=O)[O-])cc3c2OCOC3)s1,i,i,0.0736,i,-15.4,-6.71*
CN1CCN(c2ncc(CN3C(=O)c4ccccc4C3=O)s2)CC1,i,i,-0.361,i,5.9*,i
O=C(OCCc1cc2ccccc2c(=O)o1)c1ccco1,.,.,.,i,.,.
SMILES,KCNQ1 pot,KCNQ1 inh,KCC2 mod,KCNK3 inh,hERG protect,KCNK9 inh
Cc1noc(C)c1COc1cccc(C(=O)Nc2ccc(Br)cc2F)c1,.,.,.,-9.22*,.,.
C=CCN1CC(=O)N2C(c3ccccc3)c3[nH]c4ccccc4c3C[C@H]2C1=O (stereo not given in full),i,i,.,i,-12.8,i
CN(C)c1cccc(C(=O)N2CCCC(C(=O)c3cc(F)ccc3F)C2)c1 (stereo not given),38*,i,-0.5,i,-18.4,i
Cc1ccc(C)c(OCc2cc(C(=O)NC(c3ccccn3)C(F)(F)F)no2)c1 (stereo not given),i,i,.,i,-3.6,i
C[C@H]1CC[C@H]2C(=O)N3[C@H](c4ccccc4Br)[C@@H](C)CC[C@H]3C(=O)N2[C@@H]1c1ccccc1Br,i,i,4.37*,.,-9.9,-9.59*
Cc1ccccc1C(=O)NNC(=S)NC(=O)c1ccc(Cl)cc1Cl,15*,i,27.8*,i,-15.2,i
